Source: article PMC12541583 (Acta Pharmaceutica Sinica. B, 2025)
One block for each compound: values may come before it.

Key:
PARP1 [1] = molecular target: PARP1 (Rattus norvegicus, UniProt P27008); experiment: In vitro autoradiography of [18F]AZD9574 on rat brain sections; type: binding; details: blocker 10 μmol/L
MDR1 (P-gp) = MDR1 (P-gp) (Homo sapiens, UniProt P08183); experiment: In vitro Pg-P efflux assay; type: in vitro ADME; details: not told
CYP1A2 = molecular target: T1, CYP1A2 (Homo sapiens, UniProt P05177); experiment: CYP interactions, CYP1A2; type: in vitro ADME
T1 sequence (P05177 1-516): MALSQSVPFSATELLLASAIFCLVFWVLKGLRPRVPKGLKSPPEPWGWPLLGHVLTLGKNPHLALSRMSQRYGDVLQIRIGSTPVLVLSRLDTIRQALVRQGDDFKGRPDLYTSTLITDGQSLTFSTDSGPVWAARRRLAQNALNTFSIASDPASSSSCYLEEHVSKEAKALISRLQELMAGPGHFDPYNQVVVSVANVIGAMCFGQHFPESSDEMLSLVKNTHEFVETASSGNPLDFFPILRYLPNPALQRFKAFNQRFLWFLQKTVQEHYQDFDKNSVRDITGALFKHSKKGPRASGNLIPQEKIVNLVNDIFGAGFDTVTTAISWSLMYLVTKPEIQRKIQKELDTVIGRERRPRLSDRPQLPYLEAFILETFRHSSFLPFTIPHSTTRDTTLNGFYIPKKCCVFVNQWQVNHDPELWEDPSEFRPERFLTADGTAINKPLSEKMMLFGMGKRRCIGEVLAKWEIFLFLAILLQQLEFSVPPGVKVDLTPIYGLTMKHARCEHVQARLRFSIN

CYP2D6 = CYP2D6 (Homo sapiens, UniProt P10635); experiment: CYP interactions, CYP2D6; type: in vitro ADME
CYP2C19 = CYP2C19 (Homo sapiens, UniProt P33261); experiment: CYP interactions, CYP2C19; type: in vitro ADME
Sequence of CYP2C19 (P33261 whole entry, species assumed): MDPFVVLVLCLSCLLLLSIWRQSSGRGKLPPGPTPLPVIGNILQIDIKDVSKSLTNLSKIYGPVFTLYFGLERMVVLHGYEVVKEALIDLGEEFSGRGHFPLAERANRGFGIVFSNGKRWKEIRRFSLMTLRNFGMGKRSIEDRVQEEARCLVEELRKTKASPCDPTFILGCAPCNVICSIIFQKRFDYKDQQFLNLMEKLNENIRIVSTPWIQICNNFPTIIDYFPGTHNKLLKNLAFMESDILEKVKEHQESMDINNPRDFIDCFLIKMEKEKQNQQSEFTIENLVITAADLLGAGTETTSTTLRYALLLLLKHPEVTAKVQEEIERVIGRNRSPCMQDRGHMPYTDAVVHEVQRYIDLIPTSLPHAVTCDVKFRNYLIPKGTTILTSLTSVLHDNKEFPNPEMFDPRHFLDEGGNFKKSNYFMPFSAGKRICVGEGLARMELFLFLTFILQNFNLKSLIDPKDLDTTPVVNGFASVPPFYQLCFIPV

CYP3A4 = CYP3A4 (Homo sapiens, UniProt P08684); experiment: CYP interactions, CYP3A4; type: in vitro ADME
CYP2C9 = CYP2C9 (Homo sapiens, UniProt P11712); experiment: CYP interactions, CYP2C9; type: in vitro ADME
CYP19A = molecular target: T2, CYP19A (Homo sapiens, UniProt P11511); experiment: CYP interactions, CYP19A; type: in vitro ADME
T2 sequence (P11511 1-503): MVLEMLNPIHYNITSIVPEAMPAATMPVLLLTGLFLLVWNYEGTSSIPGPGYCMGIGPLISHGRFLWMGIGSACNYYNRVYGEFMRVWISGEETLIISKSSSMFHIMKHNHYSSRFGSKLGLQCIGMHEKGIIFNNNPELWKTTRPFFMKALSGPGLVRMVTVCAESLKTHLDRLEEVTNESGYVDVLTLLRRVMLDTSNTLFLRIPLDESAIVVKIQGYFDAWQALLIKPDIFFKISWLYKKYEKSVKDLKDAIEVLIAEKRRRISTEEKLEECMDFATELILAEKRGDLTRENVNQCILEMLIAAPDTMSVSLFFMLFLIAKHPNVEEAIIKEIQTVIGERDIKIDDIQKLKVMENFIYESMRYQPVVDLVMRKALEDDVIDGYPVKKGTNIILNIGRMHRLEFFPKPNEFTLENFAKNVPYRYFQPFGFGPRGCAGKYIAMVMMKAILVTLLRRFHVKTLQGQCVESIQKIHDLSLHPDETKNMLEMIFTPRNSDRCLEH

[2] = molecular target: human ether-a-go-go-related gene (hERG) channel (Homo sapiens, UniProt Q12809); experiment: In vitro hERG channel safety
Sequence of human ether-a-go-go-related gene (hERG) channel (Q12809 whole entry): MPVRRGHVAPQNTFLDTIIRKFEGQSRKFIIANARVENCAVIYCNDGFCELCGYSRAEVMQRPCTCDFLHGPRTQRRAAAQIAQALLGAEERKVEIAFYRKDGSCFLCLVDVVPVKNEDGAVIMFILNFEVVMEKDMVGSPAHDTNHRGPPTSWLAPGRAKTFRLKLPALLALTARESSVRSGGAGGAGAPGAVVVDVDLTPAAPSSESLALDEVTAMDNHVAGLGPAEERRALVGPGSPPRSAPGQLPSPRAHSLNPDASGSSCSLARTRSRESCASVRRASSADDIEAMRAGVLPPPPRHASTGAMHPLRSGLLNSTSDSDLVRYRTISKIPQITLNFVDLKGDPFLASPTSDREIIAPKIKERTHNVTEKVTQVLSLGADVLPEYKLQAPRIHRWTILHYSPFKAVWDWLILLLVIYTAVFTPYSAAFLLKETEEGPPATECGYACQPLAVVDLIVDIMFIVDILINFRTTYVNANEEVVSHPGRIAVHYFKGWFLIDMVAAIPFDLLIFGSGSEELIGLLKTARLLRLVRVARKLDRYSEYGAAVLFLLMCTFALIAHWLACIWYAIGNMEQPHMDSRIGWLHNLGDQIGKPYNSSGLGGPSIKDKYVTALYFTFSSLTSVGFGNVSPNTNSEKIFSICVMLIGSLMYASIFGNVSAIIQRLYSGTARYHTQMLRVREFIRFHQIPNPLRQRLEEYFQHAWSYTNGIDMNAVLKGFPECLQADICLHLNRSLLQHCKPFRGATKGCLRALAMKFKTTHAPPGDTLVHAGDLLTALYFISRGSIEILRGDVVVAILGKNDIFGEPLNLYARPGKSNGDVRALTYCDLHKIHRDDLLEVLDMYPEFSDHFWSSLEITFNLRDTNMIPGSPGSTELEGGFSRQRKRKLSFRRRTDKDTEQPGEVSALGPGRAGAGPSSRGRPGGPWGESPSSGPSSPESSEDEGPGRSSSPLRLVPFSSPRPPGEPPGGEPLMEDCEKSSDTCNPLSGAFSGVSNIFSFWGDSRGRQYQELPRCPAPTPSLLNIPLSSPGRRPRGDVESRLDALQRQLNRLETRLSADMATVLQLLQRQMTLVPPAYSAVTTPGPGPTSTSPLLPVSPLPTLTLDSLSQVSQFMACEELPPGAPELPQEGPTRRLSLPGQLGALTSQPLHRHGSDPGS

HepG2 cells = experiment: CellTiter-Glo luminescent cell viability assay in HepG2 cells; type: cell-based; details: Homo sapiens, HepG2, read-out: HepG2 IC50
PARP1 [3] = experiment: In vitro autoradiography of [18F]AZD9574 on NHP cerebellum brain sections; type: binding; details: blocker 10 μmol/L
How it was run: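 Rat and NHP brain sections were pre-incubated 10 min at ambient temperature in 50 mmol/L Tris–HCl with 0.1% BSA. They were then incubated 1 h with radioligand (~4 μCi/mL, ~4 nmol/L), with blockers at 10 μmol/L added beforehand. Sections were rinsed twice for 2 min in ice-cold buffer with ethanol, dipped in cold water, air-dried and exposed to imaging plates overnight. ROI radioactivity was taken as % of control; mean ± SD, n = 3.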

PARP1 [4] = molecular target: PARP1 (Macaca mulatta, UniProt H9FQ77); experiment: NHP PET imaging of [18F]AZD9574, baseline and blocking; type: in vivo, rhesus monkeys
Sequence of PARP1 (Macaca mulatta, UniProt H9FQ77) (H9FQ77 1-1014): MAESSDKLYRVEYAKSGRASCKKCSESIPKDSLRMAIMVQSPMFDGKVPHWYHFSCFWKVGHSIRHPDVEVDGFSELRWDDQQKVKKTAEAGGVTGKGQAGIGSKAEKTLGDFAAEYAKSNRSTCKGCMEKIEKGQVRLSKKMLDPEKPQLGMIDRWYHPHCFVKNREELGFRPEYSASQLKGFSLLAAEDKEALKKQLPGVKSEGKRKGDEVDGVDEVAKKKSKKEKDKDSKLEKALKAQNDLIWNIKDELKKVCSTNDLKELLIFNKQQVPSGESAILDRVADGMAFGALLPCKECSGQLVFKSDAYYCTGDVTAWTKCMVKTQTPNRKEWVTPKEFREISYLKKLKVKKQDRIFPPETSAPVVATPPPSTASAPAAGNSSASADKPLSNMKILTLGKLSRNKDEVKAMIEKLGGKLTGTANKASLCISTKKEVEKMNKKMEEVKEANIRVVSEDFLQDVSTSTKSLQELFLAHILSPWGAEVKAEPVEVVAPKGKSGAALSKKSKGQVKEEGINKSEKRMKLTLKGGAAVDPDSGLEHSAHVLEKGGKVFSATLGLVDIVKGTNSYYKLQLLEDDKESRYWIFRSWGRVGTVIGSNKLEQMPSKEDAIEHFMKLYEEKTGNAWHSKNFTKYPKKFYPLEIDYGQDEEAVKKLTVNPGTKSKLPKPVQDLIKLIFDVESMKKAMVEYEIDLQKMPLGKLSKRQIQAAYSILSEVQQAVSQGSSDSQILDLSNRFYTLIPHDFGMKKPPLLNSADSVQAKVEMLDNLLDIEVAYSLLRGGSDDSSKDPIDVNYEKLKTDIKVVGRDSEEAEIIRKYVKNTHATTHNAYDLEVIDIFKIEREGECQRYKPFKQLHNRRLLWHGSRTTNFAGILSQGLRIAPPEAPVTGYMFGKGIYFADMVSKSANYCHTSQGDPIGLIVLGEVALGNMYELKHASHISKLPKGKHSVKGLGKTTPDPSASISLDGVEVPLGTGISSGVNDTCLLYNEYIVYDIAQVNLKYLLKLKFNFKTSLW
How it was run: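 An iv bolus of tracer (4.05 ± 0.54 mCi) was followed by 90 min dynamic 3D PET acquisition in 36 frames. ROIs were drawn on co-registered T1-weighted MRI. Regional SUV time–activity curves were generated; baseline scans n = 2 animals.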

PC3 cell lines = experiment: In vitro cellular uptake and blocking of [18F]AZD9574 in PC3 cells; type: cell-based; details: blocker 1 μmol/L
How it was run: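 PC3 cells were grown in F-12K with 10% FBS and 1% penicillin–streptomycin at 37 °C, 5% CO2, and seeded at 1×10^5 cells/well 24 h before use. After two PBS rinses, 1 μCi/well tracer plus blocking agent was added in serum-free medium for 60 min at 37 °C. Cells were rinsed twice with cold PBS, lysed in 0.1 mol/L NaOH and counted in a gamma counter.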

Sequence of PARP1 (Rattus norvegicus, UniProt P27008) (P27008 whole entry): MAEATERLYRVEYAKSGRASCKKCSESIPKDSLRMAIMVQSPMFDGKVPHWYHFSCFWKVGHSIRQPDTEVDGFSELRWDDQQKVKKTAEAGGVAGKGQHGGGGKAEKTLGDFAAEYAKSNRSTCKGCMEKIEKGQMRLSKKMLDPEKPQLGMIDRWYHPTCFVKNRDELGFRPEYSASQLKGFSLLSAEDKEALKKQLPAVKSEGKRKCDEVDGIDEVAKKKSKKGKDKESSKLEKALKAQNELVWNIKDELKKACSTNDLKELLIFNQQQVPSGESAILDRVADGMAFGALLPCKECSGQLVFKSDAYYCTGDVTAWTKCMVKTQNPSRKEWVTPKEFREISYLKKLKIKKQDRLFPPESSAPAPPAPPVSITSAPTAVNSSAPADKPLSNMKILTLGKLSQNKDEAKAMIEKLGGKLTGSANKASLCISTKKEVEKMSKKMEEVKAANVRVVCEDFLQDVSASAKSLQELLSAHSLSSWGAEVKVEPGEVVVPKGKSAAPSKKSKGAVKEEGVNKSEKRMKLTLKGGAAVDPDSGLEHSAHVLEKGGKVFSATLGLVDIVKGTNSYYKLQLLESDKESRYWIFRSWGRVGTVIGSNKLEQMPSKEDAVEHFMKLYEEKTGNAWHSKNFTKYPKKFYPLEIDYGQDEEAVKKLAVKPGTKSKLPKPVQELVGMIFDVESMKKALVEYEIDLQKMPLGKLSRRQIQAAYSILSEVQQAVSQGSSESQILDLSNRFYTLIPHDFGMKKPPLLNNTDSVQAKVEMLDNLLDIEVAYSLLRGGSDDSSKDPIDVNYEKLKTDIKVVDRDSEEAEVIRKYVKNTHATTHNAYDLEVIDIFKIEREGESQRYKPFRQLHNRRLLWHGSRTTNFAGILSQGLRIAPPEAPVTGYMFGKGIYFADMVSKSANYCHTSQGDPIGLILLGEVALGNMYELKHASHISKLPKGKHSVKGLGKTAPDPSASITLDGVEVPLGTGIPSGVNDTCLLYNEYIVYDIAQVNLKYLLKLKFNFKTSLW
Sequence of MDR1 (P-gp) (P08183 whole entry, species assumed): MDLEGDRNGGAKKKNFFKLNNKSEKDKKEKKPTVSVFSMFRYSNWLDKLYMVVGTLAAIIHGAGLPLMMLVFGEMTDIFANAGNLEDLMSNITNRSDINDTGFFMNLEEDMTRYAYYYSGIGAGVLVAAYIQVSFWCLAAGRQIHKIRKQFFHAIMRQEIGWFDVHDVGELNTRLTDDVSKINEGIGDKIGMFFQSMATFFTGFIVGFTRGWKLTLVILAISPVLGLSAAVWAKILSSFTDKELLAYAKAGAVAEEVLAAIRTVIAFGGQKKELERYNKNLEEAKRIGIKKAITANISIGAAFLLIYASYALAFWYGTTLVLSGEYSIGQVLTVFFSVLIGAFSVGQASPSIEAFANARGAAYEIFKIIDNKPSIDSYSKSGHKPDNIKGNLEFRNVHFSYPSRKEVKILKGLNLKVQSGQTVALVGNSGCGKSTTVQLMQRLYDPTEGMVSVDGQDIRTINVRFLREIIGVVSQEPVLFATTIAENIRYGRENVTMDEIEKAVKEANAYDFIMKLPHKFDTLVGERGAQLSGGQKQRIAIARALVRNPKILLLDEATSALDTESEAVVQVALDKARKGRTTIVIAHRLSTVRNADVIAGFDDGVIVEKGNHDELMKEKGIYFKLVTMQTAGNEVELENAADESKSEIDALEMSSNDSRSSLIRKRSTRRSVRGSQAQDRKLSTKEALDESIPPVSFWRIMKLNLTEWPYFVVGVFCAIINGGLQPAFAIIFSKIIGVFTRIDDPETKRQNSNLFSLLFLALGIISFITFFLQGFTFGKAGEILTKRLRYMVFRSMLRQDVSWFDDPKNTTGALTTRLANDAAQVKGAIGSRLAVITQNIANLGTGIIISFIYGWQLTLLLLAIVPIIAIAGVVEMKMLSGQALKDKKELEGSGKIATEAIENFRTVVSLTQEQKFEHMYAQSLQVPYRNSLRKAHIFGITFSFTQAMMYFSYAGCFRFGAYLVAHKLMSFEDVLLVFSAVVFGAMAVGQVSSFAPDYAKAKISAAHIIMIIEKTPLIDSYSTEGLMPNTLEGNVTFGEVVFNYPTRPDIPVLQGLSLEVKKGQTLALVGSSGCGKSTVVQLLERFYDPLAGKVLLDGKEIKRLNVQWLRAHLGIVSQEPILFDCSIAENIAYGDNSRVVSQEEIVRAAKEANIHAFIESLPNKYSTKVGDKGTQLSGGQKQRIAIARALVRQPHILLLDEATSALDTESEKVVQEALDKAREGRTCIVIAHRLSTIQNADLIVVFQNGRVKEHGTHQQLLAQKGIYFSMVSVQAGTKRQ

SMILES: COC1CCN(C(=O)c2cc(Cc3n[nH]c(=O)c4ccccc34)ccc2F)CC1 [AZD2461]
reduction of [18F]AZD9574 radioactivity accumulation in all brain regions (PARP1 [1]): greater than 85%

SMILES: CNC(=O)c1ccc(N2CCN(Cc3ccc4nc(C)c(=O)[nH]c4c3F)CC2)c(F)n1 [compound 5, 6-fluoro-5-(4-((5-fluoro-2-methyl-3-oxo-3,4-dihydroquinoxalin-6-yl)methyl)piperazin-1-yl)-N-methylpicolinamide]
Papp A→B (MDR1 (P-gp)): 42.5 ×10⁻⁶ cm/s
IC50 (CYP1A2): > 5 µM
IC50 (CYP2D6): > 5 µM
IC50 (CYP2C19): > 5 µM
IC50 (CYP3A4): > 5 µM
IC50 (CYP2C9): > 5 µM
IC50 (CYP19A): > 5 µM
IC50 [2]: > 100 µM
IC50 (HepG2 cells): > 100 µM
effect on [18F]AZD9574 uptake in the cerebellum (PARP1 [3]): substantial uptake reduction
reduction of [18F]AZD9574 radioactivity accumulation in the cerebellum (area under curve 60-90 min) (PARP1 [4]; pretreatment 0.05 mg/kg): 37.7%
reduction of [18F]AZD9574 radioactivity accumulation in the cerebellum (area under curve 60-90 min) (PARP1 [4]; pretreatment 0.5 mg/kg): 63.4%

SMILES: O=C(c1cc(Cc2n[nH]c(=O)c3ccccc23)ccc1F)N1CCN(C(=O)C2CC2)CC1 [olaparib, reference compound]
effect on [18F]AZD9574 uptake (PC3 cell lines): significantly attenuated
effect on [18F]AZD9574 uptake in the cerebellum (PARP1 [3]): substantial uptake reduction

Results, then the compound that gave them:

reduction of [18F]AZD9574 radioactivity accumulation in all brain regions (PARP1 [1]): greater than 85%
SMILES: C[C@]12CCCN1CC1=NNC(=O)c3cc(F)cc4[nH]c2c1c34 [pamiparib]

reduction of [18F]AZD9574 radioactivity accumulation in all brain regions (PARP1 [1]): greater than 85%
SMILES: CNCc1ccc(-c2[nH]c3cc(F)cc4c3c2CCNC4=O)cc1 [rucaparib]

reduction of [18F]AZD9574 radioactivity accumulation in all brain regions (PARP1 [1]): greater than 85%
SMILES: C[C@]1(c2nc3c(C(N)=O)cccc3[nH]2)CCCN1 [veliparib]
